ChEMBL document CHEMBL1124118, “Design, synthesis, and antineoplastic activity of 2'-deoxy-2'-methylidenecytidine” (J Med Chem, 1988)
≈ marks a conversion by molar mass, not a printed value.

Assays:
Type in all cases: functional, cell-based
L1210 = test: In vitro inhibitory effect on growth of mouse leukemic L1210 cell lines.
Summary of the method: (§1)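 MTT growth-inhibition assay (Carmichael method). Tumor cells seeded at 1 × 10^4 per well and incubated with or without compound for 72 h. MTT then added and OD(550-660 nm) read. % inhibition = [1 − (OD sample / OD control)] × 100. IC50 (μg/mL) taken as the concentration giving 50% inhibition of cell growth.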

MOLT-4 = test: In vitro inhibitory effect on growth of human T-cell acute lymphoblastic leukemic MOLT 4 cell lines.; summary of the method: as §1
T-24 = test: In vitro inhibitory effect on growth of human bladder transitional-carcinoma cell lines (T24).; summary of the method: as §1
CCRF-CEM = test: In vitro inhibitory effect on growth of human T-cell acute lymphoblastoid leukemic CCRFCEM cell lines.; summary of the method: as §1
TE-2 = test: In vitro inhibitory effect on growth of human esophagus […] cell lines (TE2).; summary of the method: as §1
SW480 = test: In vitro inhibitory effect on growth of human colon adenocarcinoma cell lines (SW480).; summary of the method: as §1
PC10 [1] = test: In vitro inhibitory effect on growth of human lung squamous cell carcinom cell lines (PC10).; summary of the method: as §1
K562 = test: In vitro inhibitory effect on growth of human chronic myelogenous leukemic K562 cell lines.; summary of the method: as §1
PC10 [2] = test: In vitro inhibitory effect on growth of human lung squamous cell carcinoma cell lines (PC10).
Summary of the method: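 Cells seeded at 1 × 10^4/well and incubated with or without compound for 72 h. MTT was then added and OD(550-660 nm) was read. % inhibition = [1 − (OD of sample well / OD of control well)] × 100. IC50 (μg/mL) is the concentration giving 50% inhibition of cell growth.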

Compound | IC50 (L1210) | IC50 (MOLT-4) | IC50 (T-24) | IC50 (CCRF-CEM) | IC50 (TE-2) | IC50 (SW480) | IC50 (PC10 [1]) | IC50 (K562) | IC50 (PC10 [2])
C=C1C(n2ccc(N)nc2=O)O[C@H](CO)[C@@H]1O (some centres undefined) | 0.11 µg/mL (≈ 0.46 µM) | 0.025 µg/mL (≈ 0.105 µM) | 3.7 µg/mL (≈ 15.5 µM) | 0.047 µg/mL (≈ 0.196 µM) | 2.9 µg/mL (≈ 12.1 µM) | 3.8 µg/mL (≈ 15.9 µM) | 60.5 µg/mL (≈ 253 µM) | 1.2 µg/mL (≈ 5.02 µM) | 
O=c1[nH]cc(F)c(=O)[nH]1 [FLUOROURACIL] | 0.32 µg/mL (≈ 2.46 µM) | 3.8 µg/mL (≈ 29.2 µM) | 6.1 µg/mL (≈ 46.9 µM) | 40 µg/mL (≈ 308 µM) | 3.9 µg/mL (≈ 30 µM) | 3.3 µg/mL (≈ 25.4 µM) |  | 38 µg/mL (≈ 292 µM) | > 100 µg/mL
Nc1ccn([C@@H]2O[C@H](CO)[C@@H](O)[C@@H]2O)c(=O)n1 [CYTARABINE] | 0.097 µg/mL (≈ 0.399 µM) | 0.056 µg/mL (≈ 0.23 µM) | > 100 µg/mL | 0.065 µg/mL (≈ 0.267 µM) | > 100 µg/mL | > 100 µg/mL |  | 3.2 µg/mL (≈ 13.2 µM) | > 100 µg/mL
